We go through 15 compounds from ChEMBL document CHEMBL4196042, “Novel indanone derivatives as MAO B/H3R dual-targeting ligands for treatment of Parkinson's disease” (Eur J Med Chem, 2018).

The target of data set [1] is T1, Histamine H3 receptor (Homo sapiens, UniProt Q9Y5N1). Put plainly: Displacement of [3H]-N-alpha-methylhistamine from human H3R expressed in HEK293 cell membranes after 90 mins by liquid scintillation counting method. An outline of the steps:
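Membranes (20 µg) from HEK-293 cells stably expressing human H3R were incubated with 2 nM [3H]-N-α-methylhistamine and at least seven test concentrations. Incubation was 90 min at room temperature, with shaking, in 75 mM Tris/HCl (pH 7.4), 12.5 mM MgCl2 and 100 mM NaCl. Nonspecific binding used 10 µM pitolisant. Counting was by liquid scintillation; Ki came from Cheng-Prusoff on one-site competition fits, at least in duplicate.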
(In general: In a radioligand displacement assay an active substance lowers the binding of a labelled ligand.)

In data set [2] the target is T2, Amine oxidase [flavin-containing] A (Homo sapiens, UniProt P21397).
T2 sequence (P21397 whole entry): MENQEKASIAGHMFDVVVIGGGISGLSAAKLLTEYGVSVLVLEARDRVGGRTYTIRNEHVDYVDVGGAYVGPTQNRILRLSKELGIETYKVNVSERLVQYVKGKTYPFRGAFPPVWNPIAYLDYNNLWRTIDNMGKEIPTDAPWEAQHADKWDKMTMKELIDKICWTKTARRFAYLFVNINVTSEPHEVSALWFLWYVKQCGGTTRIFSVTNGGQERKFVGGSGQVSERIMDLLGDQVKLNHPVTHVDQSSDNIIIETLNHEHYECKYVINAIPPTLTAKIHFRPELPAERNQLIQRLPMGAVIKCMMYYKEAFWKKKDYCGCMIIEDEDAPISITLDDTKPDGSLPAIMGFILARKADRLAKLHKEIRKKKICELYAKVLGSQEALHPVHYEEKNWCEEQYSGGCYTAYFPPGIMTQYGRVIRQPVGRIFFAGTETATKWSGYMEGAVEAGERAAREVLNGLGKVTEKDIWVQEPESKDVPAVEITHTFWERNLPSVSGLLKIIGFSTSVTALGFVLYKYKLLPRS
Put plainly: Inhibition of human MAO-A expressed in baculovirus infected insect cell membranes at 10 uM using kynuramine as substrate by continuous spectrophotometric method relative to control.

The target in data set [3] is T3, Amine oxidase [flavin-containing] B (Homo sapiens, UniProt P27338).
T3 sequence (P27338 whole entry): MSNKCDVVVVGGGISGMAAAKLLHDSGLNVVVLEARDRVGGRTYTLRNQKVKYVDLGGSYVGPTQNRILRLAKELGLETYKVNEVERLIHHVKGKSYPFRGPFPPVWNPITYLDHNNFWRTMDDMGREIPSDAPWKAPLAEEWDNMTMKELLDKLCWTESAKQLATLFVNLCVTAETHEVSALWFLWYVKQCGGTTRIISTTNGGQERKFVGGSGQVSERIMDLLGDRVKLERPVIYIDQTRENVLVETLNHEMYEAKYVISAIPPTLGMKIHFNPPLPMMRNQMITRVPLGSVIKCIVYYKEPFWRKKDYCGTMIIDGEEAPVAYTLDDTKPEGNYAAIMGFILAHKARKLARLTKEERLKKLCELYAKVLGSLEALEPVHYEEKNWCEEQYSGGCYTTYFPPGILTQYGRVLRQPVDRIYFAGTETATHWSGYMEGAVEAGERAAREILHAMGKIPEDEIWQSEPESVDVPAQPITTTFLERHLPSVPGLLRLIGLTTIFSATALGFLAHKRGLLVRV
Put plainly: Inhibition of human MAO-B expressed in baculovirus infected insect cell membranes at 10 uM using kynuramine as substrate by continuous spectrophotometric method relative to control.

The target in data set [4] is T1, Histamine H3 receptor. Put plainly: Displacement of [125I]iodoproxyfan from human H3R expressed in CHOK1 cell membranes after 60 mins by gamma counting method.
Data set [5] addresses T2, Amine oxidase [flavin-containing] A. Put plainly: Inhibition of human MAO-A expressed in baculovirus infected insect cell membranes using kynuramine as substrate after 15 to 20 mins by discontinuous fluorimetric method. An outline of the steps: (§1)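 Human recombinant membrane-bound MAO A and MAO B were tested with inhibitor at 0.001–100 µM and kynuramine at 2×KM. Conditions were 50 mM potassium phosphate, pH 7.4, 20 min at 37°C, no preincubation, with NaOH stop and fluorimetric 4-hydroxyquinoline read-out. IC50 came from a three-parameter log-inhibitor fit with the bottom fixed at zero, from at least three independent experiments in at least duplicate. SI = IC50 MAO A / IC50 MAO B.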

In data set [6] the target is T3, Amine oxidase [flavin-containing] B. Description: Inhibition of human MAO-B expressed in baculovirus infected insect cell membranes using kynuramine as substrate after 15 to 20 mins by discontinuous fluorimetric method.
For a further data set, the species on record is Homo sapiens. Description: Selectivity index, ratio of IC50 for human MAO-A expressed in baculovirus infected insect cell membranes without preincubation with enzyme to IC50 for human MAO-B expressed in baculovirus infected insect cell membranes without preincubation with enzyme. An outline of the steps: as §1
Data set [7] addresses T3, Amine oxidase [flavin-containing] B. Put plainly: Inhibition of human MAO-B expressed in baculovirus infected insect cell membranes at 5 uM using kynuramine as substrate after 15 to 20 mins by discontinuous fluorimetric method relative to control. An outline of the steps: (§2)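 Single-point screen (10, 2 or 5 µM) on human recombinant membrane-bound MAO A or MAO B. Kynuramine was used at 2×KM (KM 30 µM for MAO A, 20 µM for MAO B) in 50 mM potassium phosphate, pH 7.4, 37°C for 20 min, started with enzyme and stopped with 2 N NaOH. 4-Hydroxyquinoline was read fluorimetrically (Ex 320, Em 405 nm) as % of no-inhibitor control; at least two independent experiments in duplicate.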

For data set [8] the target is unchanged. Description: Inhibition of human MAO-B expressed in baculovirus infected insect cell membranes using kynuramine as substrate preincubated for 30 mins followed by substrate addition measured after 15 to 20 mins by discontinuous fluorimetric method.
The target is the same in data set [9]. Description: Reversible inhibition of human MAO-B expressed in baculovirus infected insect cell membranes using excess of kynuramine substrate preincubated for 30 to 60 mins followed by 50 fold compound dilution by fluorimetric method. In short, it runs like this:
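MAO B (10 ng/µL) was preincubated with inhibitor at 10× IC50 for 0, 30 or 60 min at 37°C. […] Residual activity was measured fluorimetrically at saturating kynuramine (10×KM), as % of the matched no-inhibitor control. Data are from at least two independent experiments in duplicate, global fit.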

The target is the same in data set [10]. Description: Inhibition of human MAO-B expressed in baculovirus infected insect cell membranes at 2 uM using kynuramine as substrate after 15 to 20 mins by discontinuous fluorimetric method relative to control. An outline of the steps:
as §2

T1 sequence (Q9Y5N1 whole entry): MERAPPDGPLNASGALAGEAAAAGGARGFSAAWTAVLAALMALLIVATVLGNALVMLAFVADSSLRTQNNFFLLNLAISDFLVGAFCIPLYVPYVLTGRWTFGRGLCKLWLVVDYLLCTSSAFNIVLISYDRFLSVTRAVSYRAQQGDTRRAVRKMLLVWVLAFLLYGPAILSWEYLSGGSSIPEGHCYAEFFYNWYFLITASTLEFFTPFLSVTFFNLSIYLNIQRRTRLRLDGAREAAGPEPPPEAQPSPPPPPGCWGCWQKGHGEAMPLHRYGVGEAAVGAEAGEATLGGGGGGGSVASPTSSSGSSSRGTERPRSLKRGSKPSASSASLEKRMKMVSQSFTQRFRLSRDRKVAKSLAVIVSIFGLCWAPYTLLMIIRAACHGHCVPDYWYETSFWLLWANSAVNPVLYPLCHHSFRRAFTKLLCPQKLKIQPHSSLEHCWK

What is called Ki is a dissociation constant, usually derived from enzyme kinetics or from competition with a known ligand. A low value points to tighter binding. A word on the inhibition: it is how much of the control response was suppressed. A higher inhibition goes with strong suppression. In turn, `COc1ccc2c(c1)C/C(=C\c1ccc(OCCCN3CCCCC3)cc1)C2=O` gave a Ki on Histamine H3 receptor [1] of 33 nM. For the same compound, the figures for the inhibition at 10 µM in [2] and in [3] were not above 25% and 51 to 75%, respectively.

A word on the IC50: it is the concentration that gives 50% inhibition. Take `O=C(c1ccc(OCCCN2CCCCC2)cc1)C1CC1`: the Ki at Histamine H3 receptor [4] was found to be 1.6 nM; on Histamine H3 receptor [1] it was 11 nM. Besides, the IC50 in data set [5] is more than 50000 nM; in data set [6], 3880 nM. Besides, the Ratio IC50 in the data set filed under Homo sapiens is more than 12.

Turning to `O=C1CCc2cc(OCCN3CCCC3)ccc21`, the Ki at Histamine H3 receptor [1] came to 345 nM. Also, the results for the inhibition at 10 µM in data set [2] and in data set [3] were 26 to 50% and not above 25%, respectively.

On to `O=C1/C(=C/c2ccccc2)Cc2cc(OCCCN3CCCCC3)ccc21`, for which the Ki on Histamine H3 receptor [1] is 3.9 nM. Further, the inhibition at 10 µM in data set [2] was not above 25%; in data set [3], 51 to 75%.

For the compound `O=C1/C(=C/c2ccc(OCCCN3CCCCC3)cc2)Cc2cc(OCc3ccc(Br)cc3)ccc21`, in [7], the inhibition at 5 µM lay within 76 to 100%. The compound further showed an inhibition constant (Ki) at Histamine H3 receptor [1] of 6.5 nM. The IC50 in [5] is more than 10000 nM; in data set [8], 262 nM; in [6], 276 nM. The Ratio IC50 in the data set filed under Homo sapiens is more than 36. The “inhibition (INH)” value in [9] was “Active”.

As to `O=C1/C(=C/c2ccc(OCCCN3CCCCC3)cc2)Cc2ccccc21`, the Ki at Histamine H3 receptor [1] is 2.1 nM. The values for the inhibition at 10 µM in [2] and in data set [3] were not above 25% and 51 to 75%, respectively.

For `O=C1/C(=C/c2ccc(OCCCN3CCCCC3)cc2)Cc2ccc(OCc3ccc(Br)cc3)cc21`, in data set [10], the inhibition at 2 µM lay in the range of 51 to 75%. On Histamine H3 receptor [1], this compound displayed a Ki of 32 nM. In addition, the half-inhibitory concentration (IC50) is 5510 nM in data set [5], 232 nM in data set [8] and 1460 nM in [6]. Besides, the Ratio IC50 in the data set filed under Homo sapiens came to 3.7. Also, the “inhibition (INH)” value in [9] is given as “Active”.

On to `O=C1CCc2ccc(OCCCN3CCCCC3)cc21`, for which the affinity at Histamine H3 receptor [1] corresponds to a Ki of 304 nM. For the same compound, the values for the inhibition at 10 µM in data set [2] and in [3] were not above 25% and 51 to 75%, respectively.

With `O=C1CCc2ccc(OCCN3CCCC3)cc21`, the Ki at Histamine H3 receptor [1] was 6120 nM. Further, the inhibition at 10 µM is not above 25% in data set [2] and 26 to 50% in data set [3].

`O=C1/C(=C/c2ccc(OCCCN3CCCCC3)cc2)Cc2cc(F)ccc21` showed a Ki on Histamine H3 receptor [1] of 2.2 nM. In addition, the values for the IC50 in data set [5], in data set [8] and in [6] were 9180 nM, 541 nM and 1930 nM, respectively. Further, in the data set filed under Homo sapiens, the Ratio IC50 stood at 4.8. In data set [9], the “inhibition (INH)” value is listed as “Active”. The compound further showed an inhibition at 10 µM in data set [3] of 76 to 100%.

In the case of `COc1ccc2c(c1)C(=O)/C(=C/c1ccc(OCCCN3CCCCC3)cc1)C2`, the affinity on Histamine H3 receptor [1], expressed as Ki, was 11 nM. Also, the inhibition at 10 µM in [2] and in data set [3] was 51 to 75% in each case.

As to `O=C1CCc2cc(OCCN3CCCCC3)ccc21`, at Histamine H3 receptor [1], the Ki is 205 nM. Moreover, the inhibition at 10 µM in data set [2] is not above 25%; in data set [3] it was 26 to 50%.

As for `O=C1/C(=C/c2ccccc2)Cc2ccc(OCCN3CCCCC3)cc21`, the inhibitory constant (Ki) at Histamine H3 receptor [1] came to 696 nM. Besides, the figures for the inhibition at 10 µM in [2] and in data set [3] were not above 25% and 76 to 100%, respectively.

On Histamine H3 receptor [1], `O=C1/C(=C/c2ccccc2)Cc2ccc(OCCCN3CCCCC3)cc21` yielded a Ki of 39 nM. The inhibition at 10 µM in data set [2] was not above 25%; in [3], 51 to 75%.

Regarding `O=C1CCc2cc(OCCCN3CCCCC3)ccc21`, the Ki on Histamine H3 receptor [1] stood at 159 nM. Moreover, the inhibition at 10 µM in data set [2] was not above 25%; in data set [3] it was 26 to 50%.
